Rows were chosen to be rich in hits. Some 1.2% of all compounds tested hit in one or more screens of this group.
MsrA inhibitor – inhibitors of bovine MsrA; purified bovine MsrA, absorbance read-out; inhibition, % at 15.5 µM; 0.75% of 360,000 active;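 also: 0% = vehicle wells with enzyme and 100% = reference inhibitor wells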
proCasp7 act – activates human procaspase-7, counter-screen for procaspase-3 activators; P55210; recombinant procaspase-7, Ac-DEVD-pNA absorbance 405 nm; D23A/D198A/D206A triple mutant, cannot self-cleave; scale: DMSO 0, 5 µM enzyme 100; activation, % at 8.5 µM; 0.093% of 330,000 active; AID 463210;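 active = percent activation above the screen-wide mean plus 3 SD, cut at about 25% in these data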
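Assay system: Uncleavable procaspase-7 mutant enzyme / Input: 2 µM procaspase-7 mutant as dispensed / Dosing: single nominal 8.5 µM compound dose, 0.8% DMSO final / Timing: 1 h enzyme–compound preincubation and 2 h substrate reaction, both 25 °C / Detection: p-Nitroaniline absorbance at 405 nm, read at 0 and 120 min / Replication: singlicate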
MsrA act – activators of bovine methionine sulfoxide reductase A; AID 602163; 0.3% of 360,000 active; activation, % at 10.6 µM; purified bovine MsrA, absorbance read-out; in the data active = activation above about 7.5%;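 also: 0% = vehicle and 100% = reference activator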
proCasp3 act – procaspase-3 (human) activation | P42574 | recombinant procaspase-3 D3A, Ac-DEVD-pNA absorbance 405 nm | 0.11% of 330,000 active | AID 463141 | activation, % at 8.5 µM;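 active = activation above the mean of all tested compounds plus 3 SD, cut at about 21% in these data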;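 also: 0% = DMSO alone and 100% = DMSO wells spiked with extra 5 µM PC-3 D3A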
Target sequence (P42574 whole entry D9A/D28A/D175A): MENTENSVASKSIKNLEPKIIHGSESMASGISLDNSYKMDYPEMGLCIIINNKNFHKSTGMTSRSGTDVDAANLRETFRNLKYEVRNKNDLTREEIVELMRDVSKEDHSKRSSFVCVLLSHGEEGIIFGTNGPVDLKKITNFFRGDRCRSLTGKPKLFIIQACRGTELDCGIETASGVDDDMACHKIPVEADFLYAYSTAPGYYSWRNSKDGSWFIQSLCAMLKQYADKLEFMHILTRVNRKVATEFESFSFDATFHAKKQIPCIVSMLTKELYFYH
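System: Procaspase-3 D3A mutant. Medium: Zinc-free 300 mM NaCl, 50 mM HEPES, 0.01% Triton X-100. Schedule: 1 h preincubation plus 2 h reaction at 25 °C. Measured by: 405 nm absorbance of p-nitroaniline, reads at 0 and 120 min. Read-out: percent activation relative to control range.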
MsrA inh confirm – bovine MsrA inhibition, confirmed | shares compounds with MsrA inhibitor | purified bovine MsrA, absorbance read-out | inhibition, % at 15.5 µM | 41% of 2,300 active;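 also: coupled to thioredoxin reductase with NADPH and selenocystamine and DMSO as substrate; 0% = vehicle only and 100% = full effect of reference inhibitor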
Starred values were filed as active, the others as inactive; x = no result given. Rule as the data show it, unless noted: active = inhibition above about 4.5%; inactive = the rest.

SMILES | MsrA inhibitor | proCasp7 act | MsrA act | proCasp3 act | MsrA inh confirm
COC(=O)N/N=C/c1ccc(-c2cc(Cl)cc(Cl)c2)o1 | 4 | -1 | -8 | 8 | x
Cc1cc(C(=O)N/N=C/c2c(C)n(C)c3ccccc23)n[nH]1 | 6.9* | 6 | -8 | 10 | 4
CCNC(=S)N/N=C/c1ccc(F)cc1 | 2 | -4 | x | -2 | x
c1ccc(Nc2nnc(-c3ccc4c(c3)OCO4)o2)cc1 | -1 | x | x | x | x
Cn1cc([N+](=O)[O-])c(C(=O)N/N=C/c2ccc3c(c2)OCO3)n1 | 4.9* | 8 | -3 | -2 | 3
Cn1c(=O)c2nc(NCc3ccccc3)cnc2n(C)c1=O | 0 | 3 | -5 | 3 | x
COC(=O)[C@]12C[C@H](CC(=O)N3CCN(C(=O)c4ccco4)CC3)C(=O)N(CCC3=CCCCC3)C1=C[C@H](COCc1ccccc1)O[C@@H]2C | 0 | x | x | x | x
FC(F)(F)c1ccccc1Cc1c(-c2ccco2)nc2c3ccccc3ccn12 | 1 | x | x | x | x
COc1ccc(NC(=O)/C(=C/c2cccs2)NC(=O)c2ccco2)cc1 | 2 | -1 | -9 | -8 | x
Nc1ccc(-c2nc3c(Cl)c(N)ccc3[nH]2)cc1 | 5.3* | 1 | -10 | 4 | 4
C(=C\c1ccccc1)/C=N/Nc1nncc(-c2ccccc2)n1 | 43* | -2 | x | -2 | 1
Cn1c(=O)cc(Cl)[nH]c1=O | 2 | 12 | -3 | -1 | x
Cc1cccc2cc(/C=C3\N=C(c4ccccc4)OC3=O)c(N3CCOCC3)nc12 | 0 | 2 | -3 | 5 | x
CCCCCCCCN1C(=O)[C@@H](CC(=O)NCCCN2CCCC2=O)C[C@@]2(C(=O)OC)C1=C[C@H](C(C)(C)C)O[C@@H]2C | -1 | x | x | x | x
CN(/N=C/c1cccs1)c1cc(=O)n(C)c(=O)[nH]1 | 9.0* | -6 | -8 | -5 | 5.8*
Cc1ccccc1C(=O)N(C)[C@H]1C[C@H]2c3[nH]c4c(-c5ccccc5)cccc4c3CCN2C(=O)[C@H]1[C@H](C)O | 1 | x | x | x | x
O=C(N/N=C/c1ccc(N2CCOCC2)cc1)c1ccccc1NS(=O)(=O)c1cccs1 | 8.0* | -3 | -7 | 7 | 7.0*
O=C(N/N=C/c1ccc(O)c(O)c1)N/N=C/c1ccc(O)c(O)c1 | 5.7* | x | -10 | x | 3
C#CCOCCOCCOCCNc1nc(N2CCN(C(=O)[C@H]([C@@H](C)CC)n3cc(CCC(=O)O)nn3)CC2)nc(N2CCN(C(=O)[C@H](C)n3cc(CCCN=C(N)N)nn3)CC2)n1 | 1 | -7 | -2 | 6 | x
O=c1cc(-c2ccc(O)cc2)oc2cc(O[C@@H]3O[C@H](CO)[C@@H](O)[C@H](O)[C@H]3O[C@@H]3OC[C@](O)(CO)[C@H]3O)cc(O)c12 | 5.3* | 1 | -2 | -4 | 3
CCCCc1c(-c2ccccc2OC)ncn1C1CCCCC1 | 0 | x | x | x | x
CCN(CC)S(=O)(=O)c1cccc(-c2n[nH]c(=S)n2/N=C/c2ccc(OC)cc2)c1 | 7.7* | -24 | -1 | -31 | 4
COC(=O)c1cc2c(c3c4ccccc4n(S(=O)(=O)c4ccc(OC)cc4)c13)C(=O)N(Cc1ccco1)C2 | 1 | x | x | x | x
O=S1(=O)N[C@@H](Cc2ccccc2)COc2cccc(N3CCCCC3)c21 | 0 | x | x | x | x
CSc1nc(N2CCOCC2)c2c(c1C#N)CCCCC2 | 5.5* | 2 | -2 | 9 | 3
SMILES | MsrA inhibitor | proCasp7 act | MsrA act | proCasp3 act | MsrA inh confirm
COC(=O)c1[nH]c2c(c1C(=O)OC)CCc1ccccc1-2 | 5.6* | -2 | 5 | -2 | 1
O=S(=O)(N/N=C\c1ccc(-c2ccccc2Cl)o1)c1ccccc1 | 4.9* | -18 | -4 | -14 | 3
Cc1ccc(Nc2n[nH]c(C)c2[N+](=O)[O-])c(C)c1 | 10* | 2 | 0 | -7 | 9.1*
O=C(N/N=C/c1ccc[nH]1)c1cccc(Br)c1 | 4.7* | -4 | -1 | -4 | 4
Cc1ccccc1/C=C/c1cccc[n+]1C | 2 | x | 1 | x | x
COc1cc(/C=C/c2[nH]c(=O)[nH]c(=O)c2[N+](=O)[O-])ccc1OCCC(C)C | 2 | 2 | -4 | 8 | x
CC(=O)c1ccc(N2CCN(C(=O)CCCc3nc4ccccc4s3)CC2)cc1 | 5.7* | -4 | -10 | 1 | 3
O=[N+]([O-])c1ccc(O)c(C=NNc2ccc(S(=O)(=O)O)cc2)c1 | 5.3* | x | -5 | x | 6.2*
COCc1cc(C)nc(N/N=C/c2ccc(-c3cc(C(=O)O)ccc3Cl)o2)c1C#N | 5.3* | 8 | x | -8 | 1
O=[N+]([O-])c1cccc(N/N=C/c2cc([N+](=O)[O-])ccc2O)c1 | 2 | -13 | -15 | -7 | x
O=C1NC(=O)C2(CCCc3ccc(N(CCO)CCO)cc32)N1 (stereo not given) | 1 | x | x | x | x

Bioassay records: PubChem BioAssay, The Scripps Research Institute Molecular Screening Center
